# PubChem BioAssay AID540281 (Sanford-Burnham Center for Chemical Genomics, 2011)
# Out of some 2,500 compounds screened, about 1,500 (60%) were called active.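 How the source made its calls: active means inhibition of at least 30% at 20 µM; inactive means the rest.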 So high a share suggests a set chosen from earlier hits. Many of the other results were omitted from the sample, so actives are more common in it than they were.
# Target: Carboxy-terminal domain RNA polymerase II polypeptide A small phosphatase 1 (Homo sapiens) (UniProt Q9GZU7)
# Assay: Scp-1 phosphatase inhibitors, retest, confirmation, biochemical, colorimetric, single concentration (AID 540281);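 further: plate controls were DMSO with enzyme for no effect and buffer wells lacking enzyme for full effect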
# Conditions: recombinant SCP-1 catalytic domain, phosphate release, malachite green absorbance; at 20 µM; hits give high values
# How it was run: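 Test system: SCP-1 enzyme, residues 76-261; buffer or medium: Tris acetate pH 5.5 buffer with Mg2+ and detergent; also added: Phosphorylated 17-mer peptide as phosphatase substrate; compound dosing: single point at 20 µM, 1% DMSO; incubation: Enzyme–substrate reaction 45 min, room temperature; detection: colorimetric absorbance at 630 nm of released free orthophosphate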
# Sequence of Carboxy-terminal domain RNA polymerase II polypeptide A small phosphatase 1 (Homo sapiens) (Q9GZU7 76-261 limits assumed): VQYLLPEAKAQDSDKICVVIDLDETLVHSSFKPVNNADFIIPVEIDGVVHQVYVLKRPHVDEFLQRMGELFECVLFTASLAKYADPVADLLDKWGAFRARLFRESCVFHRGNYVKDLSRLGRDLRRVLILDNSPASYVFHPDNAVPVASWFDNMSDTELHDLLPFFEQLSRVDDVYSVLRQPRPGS
row,SMILES,inhibition
1,O=c1[nH]c(=O)n(CCc2ccc(F)cc2)c(O)c1/C=N/N1CCCCC1,34.8% (active)
2,COc1ccccc1N=C1SCCCN1C,81.9% (active)
3,O=C(O)CCn1cc(C=C2C(=O)NC(=S)NC2=O)c(-c2cccc(Br)c2)n1,40% (active)
